This test concerns L1210. Briefly: Cytotoxicity against mouse L1210 cells after 3 days by MTT assay. The conditions noted are these: L1210, 72 h. Type of test: functional, cell-based. The method in brief:
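Murine tumour cells under continuous drug exposure for 3 days. Growth inhibition measured by MTT assay. IC50 is the concentration inhibiting growth by 50%.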
(Tetrazolium dyes change colour on reduction, which living cells bring about.)

Each structure is given as a SMILES string. pIC50: −log10 of the molar value.

In general, pIC50 refers to the IC50 on a negative log10 scale, so that one unit is a factor of ten. `COc1c(O)c2c(c3cc(C(=O)N4CCc5c4c(O)c(OC)c4[nH]c(C(=O)N6C[C@H]7C[C@@]78C6=CC(=O)c6[nH]cc(C)c68)cc54)[nH]c13)CCN2C(N)=O` [(+)-CC-1065] gave a pIC50 of 10.52.

Source of the values: ChEMBL document CHEMBL1250434, “A novel achiral seco-cyclopropylpyrido[e]indolone (CPyI) analog of CC-1065 and the duocarmycins: synthesis, DNA interactions, in vivo anticancer and anti-parasitic evaluation” (Bioorg Med Chem, 2010).
